Laboratory results taken from ChEMBL document CHEMBL3351600, “Sulfur, selenium and tellurium pseudopeptides: synthesis and biological evaluation” (Bioorg Med Chem, 2014).
Activity calls are given as the source filed them. No cut-off for these calls is given here.

Key:
Escherichia coli = assay: Antimicrobial activity against Escherichia coli tolC assessed as inhibition at 20 ug/6 mm disk after 1 to 2 days by agar diffusion assay; format: functional
In short: (§1)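 Standard agar diffusion: 6-mm paper disks loaded with 20 µg of compound were placed on inoculated plates. Inhibition-zone diameter (mm) was read after 1 and 2 days of growth.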

[1] = Lipophilicity, log K of the compound by HPLC analysis
Candida albicans = assay: Antimicrobial activity against Candida albicans assessed as inhibition at 20 ug/6 mm disk after 1 to 2 days by agar diffusion assay; format: functional; in short: as §1
MCF7 [2] = assay: Cytotoxicity against human MCF7 cells assessed as cell viability after 24 hrs incubation by MTT assay; format: functional, cell-based; conditions: MCF7, 24 h
In short: (§2)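 Cell lines came from DSMZ; primary human fibroblasts served as non-cancer controls. Cells were grown in medium with 10% FCS, seeded at 50,000 cells/ml, and grown 2 days at 37 °C, 10% CO2. Serial dilutions were then added for 24 h. MTT (final 0.5 mg/ml) was added for 2 h. Formazan was pelleted, PBS-washed, dissolved in isopropanol/0.4% HCl and read at 590 nm. Two parallel experiments were run. IC50 was taken as the concentration giving 50% of untreated-control absorbance.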

A-431 [3] = assay: Cytotoxicity against human A431 cells assessed as cell viability after 24 hrs incubation by MTT assay; format: functional, cell-based; conditions: A-431, 24 h; in short: as §2
Micrococcus luteus = assay: Antimicrobial activity against Micrococcus luteus assessed as inhibition at 20 ug/6 mm disk after 1 to 2 days by agar diffusion assay; format: functional; in short: as §1
Saccharomyces cerevisiae = assay: Antimicrobial activity against Saccharomyces cerevisiae assessed as inhibition at 20 ug/6 mm disk after 1 to 2 days by agar diffusion assay; format: functional; in short: as §1
[4] = Cytotoxicity against human fibroblasts assessed as cell viability after 24 hrs incubation by MTT assay; format: cell-based; conditions: Fibroblast; in short: as §2
Aspergillus niger = assay: Antimicrobial activity against Aspergillus niger assessed as inhibition at 20 ug/6 mm disk after 1 to 2 days by agar diffusion assay; format: functional; in short: as §1
A-431 [5] = assay: Reduction in ROS in human A431 cells assessed as decrease in hydrogen peroxide level at 1 to 100 ng/ml after 1 hr by DCHFA assay; format: functional, cell-based
In short: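 A-431 cells (10^5 per well) were treated with a range of compound concentrations for 1 h. They were then loaded with DCHFA probe for 30 min in the dark. Fluorescence (ex 485/em 528 nm) was read immediately and expressed as arbitrary units per 10^5 cells.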

Pseudomonas aeruginosa = assay: Antimicrobial activity against Pseudomonas aeruginosa assessed as inhibition at 20 ug/6 mm disk after 1 to 2 days by agar diffusion assay; format: functional; in short: as §1
Staphylococcus aureus = assay: Antimicrobial activity against Staphylococcus aureus assessed as inhibition at 20 ug/6 mm disk after 1 to 2 days by agar diffusion assay; format: functional; in short: as §1
Klebsiella pneumoniae = assay: Antimicrobial activity against Klebsiella pneumoniae assessed as inhibition at 20 ug/6 mm disk after 1 to 2 days by agar diffusion assay; format: functional; in short: as §1
Mycolicibacterium phlei = assay: Antimicrobial activity against Mycobacterium phlei assessed as inhibition at 20 ug/6 mm disk after 1 to 2 days by agar diffusion assay; format: functional; in short: as §1
[6] = Octanol-water partition coefficient, log P of the compound by HPLC analysis; format: physicochemical
In short: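 Lipophilicity was measured by reversed-phase HPLC on a Nucleosil C18 column with isocratic water/methanol (3:1) at 0.5 ml/min and UV detection at 230 and 245 nm. Dead time was set with thiourea (t0 0.728 min). Retention factor was k = (tR − t0)/t0, and log P came from a calibration against at least six reference compounds.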

A-431 [7] = assay: Reduction in ROS in human A431 cells assessed as decrease in hydrogen peroxide level at 0.1 to 10 ng/ml after 1 hr by DCHFA assay; format: functional, cell-based
In short: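 A-431 cells were seeded at 10^5 per well and exposed to a range of compound concentrations for 1 h. They were then loaded with DCHFA probe for 30 min in the dark. Fluorescence was read immediately at ex/em 485/528 nm and expressed as arbitrary units per 10^5 cells.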

MCF7 [8] = assay: Cell cycle arrest in human MCF7 cells assessed as accumulation at G2/M phase after 30 mins by propidium iodide staining-based flow cytometric analysis; format: functional
In short: (§3)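 MCF-7 cells (10^6) were treated with compounds for 24 h alongside a methanol vehicle control. They were fixed in cold 70% methanol at 4 °C for one day, washed in PBS and permeabilised with 0.1% saponin in PBS. They were then stained with propidium iodide plus RNase (1 mg/ml) for 30 min, and DNA-content distribution was read by FACScan flow cytometry.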

MCF7 [9] = assay: Cell cycle arrest in human MCF7 cells assessed as accumulation at S phase […] by propidium iodide staining-based flow cytometric analysis; format: functional
MCF7 [10] = assay: Cell cycle arrest in human MCF7 cells assessed as accumulation at G0/G1 phase after 30 mins by propidium iodide staining-based flow cytometric analysis; format: functional; in short: as §3
PtK2 [11] = assay: Induction of morphological changes in Potorous tridactylus PtK2 cells assessed as lysis of ER and disappearance of actin stress fiber after 24 hrs by immunofluorescence microscopy; format: functional, cell-based
In short: (§4)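 PtK2 cells were grown on coverslips and treated at semi-confluence for 24 h. Fixation was either 3.7% paraformaldehyde followed by 0.1% Triton X-100 for 5 min, or ice-cold methanol/acetone (50:50) for 10 min. ER was stained with anti-GRP94 and tubulin with anti-α-tubulin (primary and Alexa 488 secondary antibodies, 45 min each). Actin was stained with phalloidin-Alexa 594 for 45 min and nuclei with DAPI. Imaging was by fluorescence microscopy.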

PtK2 [12] = assay: Induction of morphological changes in Potorous tridactylus PtK2 cells assessed as loss of typical shape after 24 hrs by immunofluorescence microscopy; format: functional, cell-based; in short: as §4

| SMILES | diameter of the inhibition zone (DIZ) (Escherichia coli) | log K [1] | Retention_time | diameter of the inhibition zone (DIZ) (Candida albicans) | IC50 (MCF7 [2]) | IC50 (A-431 [3]) | diameter of the inhibition zone (DIZ) (Micrococcus luteus) | diameter of the inhibition zone (DIZ) (Saccharomyces cerevisiae) | IC50 [4] | diameter of the inhibition zone (DIZ) (Aspergillus niger) | Activity (A-431 [5]) | diameter of the inhibition zone (DIZ) (Pseudomonas aeruginosa) | diameter of the inhibition zone (DIZ) (Staphylococcus aureus) | diameter of the inhibition zone (DIZ) (Klebsiella pneumoniae) | diameter of the inhibition zone (DIZ) (Mycolicibacterium phlei) | logP [6] | Activity (A-431 [7]) | other results |
| --- | --- | --- | --- | --- | --- | --- | --- | --- | --- | --- | --- | --- | --- | --- | --- | --- | --- | --- |
| COc1ccc(N(CC(=O)NCCCSc2ccccc2)C(=O)c2ccccc2)cc1 | 0 mm | -0.03 | 1.407 min | 0 mm | ≥ 100 µM | ≥ 100 µM | 0 mm | 0 mm | ≥ 100 µM | 0 mm | inactive | 0 mm | 0 mm | 0 mm | 0 mm | 3.1 |  |  |
| COc1ccc(N(CC(=O)NCCCSc2ccccc2)C(=O)C#Cc2ccccc2)cc1 | 0 mm | 0.12 | 1.698 min | 0 mm | ≥ 100 µM | ≥ 100 µM | 0 mm | 0 mm | ≥ 100 µM | 0 mm | inactive | 0 mm | 0 mm | 0 mm | 0 mm | 3.4 |  |  |
| COc1ccc(N(CC(=O)NCCC[Se]c2ccccc2)C(=O)/C=C/c2ccccc2)cc1 | 0 mm | 0.27 | 2.088 min | 0 mm | ≥ 100 µM | ≥ 100 µM | 0 mm | 0 mm | ≥ 100 µM | 0 mm | inactive | 0 mm | 0 mm | 0 mm | 0 mm | 3.7 |  |  |
| COc1ccc(N(CC(=O)NCCC[Te]c2ccccc2)C(=O)/C=C/c2ccccc2)cc1 | 11 mm | -0.84 | 0.834 min | 0 mm | 2 µM | 6 µM | 8 mm | 0 mm | 5 µM | 0 mm |  | 9 mm | 11 mm | 13 mm | 12 mm | 1.31 | Dose-dependent effect |  |
| CC(C)(C)OC(=O)NCC(=O)OCC(=O)NCCC[Te]c1ccccc1 | 12 mm | 0.32 | 2.247 min | 0 mm | 0.3 µM | 10 µM | 7 mm | 0 mm | 19 µM | 0 mm |  | 0 mm | 16 mm | 15 mm | 14 mm | 3.83 | Dose-dependent effect | Activity (MCF7 [8]): 3.78%; Activity (MCF7 [9]): 4.61%; Activity (MCF7 [10]): 91.61%; Activity (PtK2 [11]): Active; Activity (PtK2 [12]): Active |
| COc1ccc(N(CC(=O)NCCC[Se]c2ccccc2)C(=O)c2ccccc2)cc1 | 0 mm | -0.03 | 1.412 min | 0 mm | ≥ 100 µM | ≥ 100 µM | 0 mm | 0 mm | ≥ 100 µM | 18 mm | inactive | 0 mm | 0 mm | 0 mm | 0 mm | 3.1 |  |  |
